The record followed here is ChEMBL document CHEMBL3804799, “Synthesis and Biological Evaluation of Novel σ1 Receptor Ligands for Treating Neuropathic Pain: 6-Hydroxypyridazinones” (J Med Chem, 2016).

Series [1] deals with Mu-type opioid receptor (Homo sapiens) (UniProt P35372). Description: Displacement of [3H]-diprenorphine from human mu-opiod receptor expressed in CHO cells at 1 uM after 150 mins by liquid scintillation counting analysis. In kind it is cell-based.
Series [2] concerns Mus musculus. It counts as toxicity, organism-based, Kun Ming. The conditions noted are these: in vivo, po, 40 mg/kg.
Series [3] can be described thus: Tmax in Sprague-Dawley rat at 80 mg/kg, po administered through gavage by LC-MS/MS analysis. The conditions noted are these: in vivo. In kind it is ADME, organism-based. The essentials: (§1)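 SD rats, n = 3/group. Dosing was either 5 mg/kg iv via tail vein in saline or 80 mg/kg by oral gavage as a suspension in 0.5% methylcellulose. Serial tail-vein blood was drawn into heparinized tubes at 0.5, 1, 2, 3, 4, 5, 6, 8 and 24 h. Plasma was separated, proteins precipitated with acetonitrile, and samples analysed by LC/MS.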

For series [4], the system named is Mus musculus. The series is described as follows: Antiallodynic activity in ig dosed Kun Ming mouse assessed as inhibition of formalin-induced pain in delayed pain response phase administered 15 mins prior to formalin challenge measured after 15 to 45 mins post formalin dosing. In kind it is functional. The essentials:
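Mice received 20 μL of 2.5% formalin (0.92% formaldehyde) in the dorsal right hind paw. Time spent licking or biting the paw was scored at 0–5 min (phase I) and 15–45 min (phase II), with a mirror behind the glass cylinder. Vehicle was 30% PEG 400 at 10 mL/kg, given 15 min before formalin. n = 10–12 per group. % antinociception = (LT_V − LT_D)/LT_V × 100.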

For series [5], the target named is Cannabinoid receptor 1 (Homo sapiens) (UniProt P21554). Description: Displacement of [3H]-CP-55940 from human CB1 receptor expressed in CHO cells at 1 uM after 90 mins by liquid scintillation counting analysis. It counts as cell-based.
Cannabinoid receptor 1 (Homo sapiens), sequence (P21554 whole entry): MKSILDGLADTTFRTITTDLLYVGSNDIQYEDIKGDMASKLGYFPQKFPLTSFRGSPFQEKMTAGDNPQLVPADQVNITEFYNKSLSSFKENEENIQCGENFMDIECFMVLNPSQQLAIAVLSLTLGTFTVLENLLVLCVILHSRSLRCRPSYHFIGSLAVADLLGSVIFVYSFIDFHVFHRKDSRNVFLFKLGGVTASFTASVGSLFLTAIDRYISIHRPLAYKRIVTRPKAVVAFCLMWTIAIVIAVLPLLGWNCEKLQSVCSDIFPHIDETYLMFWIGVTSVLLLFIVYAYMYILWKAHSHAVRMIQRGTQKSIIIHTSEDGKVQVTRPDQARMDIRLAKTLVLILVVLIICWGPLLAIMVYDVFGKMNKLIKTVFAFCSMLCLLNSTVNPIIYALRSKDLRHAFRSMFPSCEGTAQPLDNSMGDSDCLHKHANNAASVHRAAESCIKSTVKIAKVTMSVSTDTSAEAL
Series [6] has as its system Mus musculus. In kind it is toxicity, organism-based, Kun Ming. The conditions noted are these: in vivo, po, 160 mg/kg.
Series [7] has as its target Cannabinoid receptor 2 (Homo sapiens) (UniProt P34972). Description: Displacement of [3H]-CP-55940 from human CB2 receptor expressed in HEK cells at 1 uM after 90 mins by liquid scintillation counting analysis. It counts as cell-based. The conditions noted are these: HEK293. In general terms: In a radioligand displacement assay an active substance lowers the binding of a labelled ligand.

A short description of series [8]: Oral bioavailability in Sprague-Dawley rat at 80 mg/kg administered through gavage by LC-MS/MS analysis. It counts as ADME, organism-based. As to conditions: in vivo. The procedure, abridged: as §1
The test system of series [9] is Rattus norvegicus. Description: Antiallodynic activity in po dosed Sprague-Dawley rat chronic constriction injury-induced neuropathic pain model assessed as inhibition of thermal hypersensitivity administered as bid on day 15th and 18th post surgery by plantar test. In kind it is functional. The procedure, abridged:
(§2)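 CCI or sham SD rats, 10 per group, dosed orally in 0.5% methylcellulose (10 mL/kg) twice daily on days 15–18. Tested after the first dose on day 15 and the last dose on day 18. Plantar test: after 30 min acclimation on a glass floor, radiant heat was applied under the hind paw and withdrawal latency recorded. 30 s cutoff; mean of four samplings.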

The test system of series [10] is Rattus norvegicus. Description: Antiallodynic activity in po dosed Sprague-Dawley rat chronic constriction injury-induced neuropathic pain model assessed as inhibition of thermal hypersensitivity administered as single dose on day 15th post surgery by plantar test. It counts as functional. The essentials:
as §2

Series [11] concerns Rattus norvegicus. Description: Antiallodynic activity in po dosed Sprague-Dawley rat chronic constriction injury-induced neuropathic pain model assessed as inhibition of mechanical allodynia administered as bid on day 15th and 18th post surgery by Von frey test. In kind it is functional. The procedure, abridged:
(§3)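 Sciatic nerve CCI in SD rats (Bennett–Xie) under 5% chloral hydrate: four loose 4-0 silk ligatures on the right sciatic nerve, about 1 cm proximal to the trifurcation. Oral dosing in 0.5% methylcellulose (10 mL/kg), twice daily on days 15–18. Testing followed the first dose on day 15 and the last dose on day 18. Mechanical withdrawal threshold by von Frey up–down method, four samplings averaged. 10 rats/group.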

Series [12] has as its system Rattus norvegicus. The series is described as follows: Effect on thermal hypersensitivity in sham-operated Sprague-Dawley rat at 20 to 80 mg/kg, po administered as bid on days 15th to 18th. It counts as ADME, organism-based. The conditions noted are these: in vivo. The essentials:
as §2

In series [13] the target is 5-hydroxytryptamine receptor 2A (Rattus norvegicus) (UniProt P14842). Description: Displacement of [3H]-ketanserin from 5HT2A receptor in rat cerebral cortex at 1 uM after 15 mins by liquid scintillation counting analysis. In kind it is tissue-based.
5-hydroxytryptamine receptor 2A (Rattus norvegicus), sequence (P14842 whole entry): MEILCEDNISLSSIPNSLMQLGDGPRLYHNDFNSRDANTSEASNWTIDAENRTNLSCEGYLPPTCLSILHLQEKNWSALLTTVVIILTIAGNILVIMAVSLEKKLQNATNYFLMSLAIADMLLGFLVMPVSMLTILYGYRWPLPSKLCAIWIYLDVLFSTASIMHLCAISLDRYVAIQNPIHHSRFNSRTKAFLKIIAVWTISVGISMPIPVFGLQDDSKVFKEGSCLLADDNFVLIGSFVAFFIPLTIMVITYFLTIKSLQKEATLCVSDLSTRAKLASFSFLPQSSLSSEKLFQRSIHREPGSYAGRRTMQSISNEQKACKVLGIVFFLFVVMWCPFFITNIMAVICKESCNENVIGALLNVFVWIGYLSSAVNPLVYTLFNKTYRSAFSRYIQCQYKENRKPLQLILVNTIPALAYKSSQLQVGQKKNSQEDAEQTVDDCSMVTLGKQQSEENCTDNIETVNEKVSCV
Series [14] has as its target Sodium-dependent serotonin transporter (Rattus norvegicus) (UniProt P31652). Description: Inhibition of 5HT transporter in rat cerebral cortex assessed as [3H]-paroxetine uptake at 1 uM after 10 mins by liquid scintillation counting analysis. It counts as tissue-based.
The subject of series [15] is Rattus norvegicus. The series is described as follows: Effect on mechanical allodynia in sham-operated Sprague-Dawley rat at 20 to 80 mg/kg, po administered as bid on days 15th to 18th. The conditions noted are these: in vivo. In kind it is ADME, organism-based. The essentials:
as §3

Molecules are shown by their SMILES. Bounds are passed on as bounds.

Sodium-dependent serotonin transporter (Rattus norvegicus), sequence (P31652 whole entry): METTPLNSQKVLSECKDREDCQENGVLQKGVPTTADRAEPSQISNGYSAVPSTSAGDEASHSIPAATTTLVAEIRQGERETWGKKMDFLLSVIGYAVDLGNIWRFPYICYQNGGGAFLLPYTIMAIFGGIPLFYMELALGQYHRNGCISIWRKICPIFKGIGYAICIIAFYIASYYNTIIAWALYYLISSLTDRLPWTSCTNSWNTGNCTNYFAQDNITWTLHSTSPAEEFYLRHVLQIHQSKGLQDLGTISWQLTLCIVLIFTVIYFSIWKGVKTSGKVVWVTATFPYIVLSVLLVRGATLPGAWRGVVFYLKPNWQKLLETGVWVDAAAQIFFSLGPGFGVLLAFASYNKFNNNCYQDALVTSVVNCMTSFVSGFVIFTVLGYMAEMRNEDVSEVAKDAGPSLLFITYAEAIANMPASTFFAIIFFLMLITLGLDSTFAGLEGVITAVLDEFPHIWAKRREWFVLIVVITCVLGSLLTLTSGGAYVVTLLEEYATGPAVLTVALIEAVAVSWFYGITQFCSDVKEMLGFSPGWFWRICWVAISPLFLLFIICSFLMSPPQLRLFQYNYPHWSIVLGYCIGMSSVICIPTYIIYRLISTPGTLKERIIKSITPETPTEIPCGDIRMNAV
Cannabinoid receptor 2 (Homo sapiens), sequence (P34972 whole entry): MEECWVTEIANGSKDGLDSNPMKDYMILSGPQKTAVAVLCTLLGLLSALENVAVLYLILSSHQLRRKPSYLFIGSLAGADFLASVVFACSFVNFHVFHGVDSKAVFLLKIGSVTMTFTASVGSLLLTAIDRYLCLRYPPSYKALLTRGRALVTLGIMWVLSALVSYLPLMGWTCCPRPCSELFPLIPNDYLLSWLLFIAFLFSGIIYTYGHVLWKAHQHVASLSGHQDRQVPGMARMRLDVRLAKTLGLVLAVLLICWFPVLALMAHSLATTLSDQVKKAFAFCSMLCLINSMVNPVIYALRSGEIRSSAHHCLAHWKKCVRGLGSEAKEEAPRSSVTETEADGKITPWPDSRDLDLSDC
Mu-type opioid receptor (Homo sapiens), sequence (P35372 whole entry): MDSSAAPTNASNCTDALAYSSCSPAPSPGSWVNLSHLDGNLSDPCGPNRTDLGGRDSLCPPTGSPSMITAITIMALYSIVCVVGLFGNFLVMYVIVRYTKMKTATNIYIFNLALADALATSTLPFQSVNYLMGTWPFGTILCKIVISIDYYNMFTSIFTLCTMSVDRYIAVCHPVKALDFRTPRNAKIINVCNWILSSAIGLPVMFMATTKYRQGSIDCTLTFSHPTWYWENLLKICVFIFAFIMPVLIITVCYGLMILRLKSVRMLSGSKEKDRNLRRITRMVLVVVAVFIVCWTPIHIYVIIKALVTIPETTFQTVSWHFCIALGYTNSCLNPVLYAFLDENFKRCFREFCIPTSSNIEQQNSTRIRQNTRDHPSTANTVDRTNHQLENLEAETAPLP

With `O=c1ccc(OCCCN2CCCCC2)nn1-c1ccc(Cl)c(Cl)c1`, the inhibition in series [1], in series [5], in series [7], in series [13] and in series [14] was below 50% throughout. Moreover, the Activity in the series with Mus musculus [2] is 22826.6 mm; in the series on Mus musculus [4], “Dose-dependent effect”; with Mus musculus [6], 16458.3 mm; in the series on Rattus norvegicus [12], “Non-toxic”; in the series on Rattus norvegicus [15], “Non-toxic”. The Tmax in [3] was found to be 19.8 min. Besides, the ED50 in the series with Mus musculus [4] (po) was 49 mg/kg; in the series with Rattus norvegicus [9], 16.9 mg/kg; in the series on Rattus norvegicus [10], 18.6 mg/kg; with Rattus norvegicus [11] it was 40.3 mg/kg. Further, the bioavailability in series [8] stood at 87.5%.

One may read the inhibition as the drop in the measured response relative to a control, in per cent. In general, Tmax refers to the time from dosing to the highest level. In general, ED50 refers to the midpoint of the dose-response relation. For orientation: bioavailability means dose-corrected exposure relative to a reference, in per cent.
